A selection: hits, their analogues and other compounds. The true share with any hit is near 7.2%.
tolC growth inh: blocks growth of E. coli BW25113 tolC mutant; AID 573; growth inhibition, % at 10 µM (by protocol); 65,000 compounds, 2.2% hits; OD615;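 active = growth inhibition at or above a cutoff equal to the mean over every tested compound plus 3 SD, cut at about 60% in these data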;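 also: growth measured after 20 h incubation at 37 °C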
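Material: E. coli BW25113 ΔtolC::kan, tolC deletion mutant strain. Measure: percent growth inhibition. Schedule: 37 °C, 20 h exposure. Doses: single-point testing at 10 µM. Signal: A615 absorbance measurement. Buffer or medium: kanamycin-containing LB broth (50 µg/mL).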
PLAP act: activators of human placental alkaline phosphatase; P05187; purified PLAP enzyme, luminescent substrate read-out; hits give high values; activation fold at 20 µM; 96,000 compounds, 1.2% hits; AID 696; in the data active = activation fold above about 2
Target sequence (P05187 whole entry, looked up): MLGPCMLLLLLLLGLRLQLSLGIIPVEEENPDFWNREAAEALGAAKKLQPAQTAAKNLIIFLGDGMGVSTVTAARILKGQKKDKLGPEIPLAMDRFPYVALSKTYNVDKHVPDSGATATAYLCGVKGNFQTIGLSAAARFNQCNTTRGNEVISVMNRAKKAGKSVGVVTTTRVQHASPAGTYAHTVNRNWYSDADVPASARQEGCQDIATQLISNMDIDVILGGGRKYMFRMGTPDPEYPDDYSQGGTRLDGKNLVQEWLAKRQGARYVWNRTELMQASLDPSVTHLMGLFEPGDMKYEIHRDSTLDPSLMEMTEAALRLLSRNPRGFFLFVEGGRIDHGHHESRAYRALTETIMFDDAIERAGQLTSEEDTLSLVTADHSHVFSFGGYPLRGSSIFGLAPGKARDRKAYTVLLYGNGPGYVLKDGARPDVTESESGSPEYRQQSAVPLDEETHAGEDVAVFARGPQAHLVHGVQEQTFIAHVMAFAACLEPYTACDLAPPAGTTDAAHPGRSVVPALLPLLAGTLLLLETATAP
PostGolgi ctrl: yeast control strain growth, post-Golgi counter-screen | efflux-deficient yeast background strain, growth absorbance A615, 16 h | inhibition, % at 10 µM | 98,000 compounds, 5% hits | AID 738
PostGolgi yeast: growth inhibition of a yeast mutant, post-Golgi transport screen | post-Golgi transport phenotypic cell assay | inhibition, % at 10 µM | 98,000 compounds, 0.9% hits | AID 739;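 also: yeast cells grown in 1536-well plates; yeast grown about 18 h at 30C before absorbance read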
Ecoli WT expand: growth inhibitors of E. coli BW25113 wild type | 98,000 compounds, 0.15% hits | OD600 absorbance | AID 710 | growth inhibition, % at 100 µM;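 active = growth inhibition above about 50% at one test dose, limit read from the data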;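 also: growth measured after 20 h incubation at 37 °C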
Large screens that a line does not name were inactive. Rule as the data show it, unless noted: active = inhibition above about 30%; inactive = the rest.

c1ccc(CCn2nnnc2C(c2cccnc2)N2CCN(c3nc4ccccc4s3)CC2)cc1 (centres undefined)	PostGolgi yeast 42.6
CCN(CC)C(=O)C(Sc1ccccc1)c1ccccc1 (centres undefined)	none (no result: tolC growth inh)
Cc1ccc(S(=O)(=O)Cn2nnnc2CN2CCOCC2)cc1	none
Cc1ccc(C(=O)Nc2ccccc2C(=O)NCc2ccco2)cc1S(=O)(=O)N1CCCCC1	PostGolgi ctrl 97 (no result: PLAP act)
CCc1ccc2c(c1)/C(=C/C(=O)c1cccs1)C(=O)N2	PostGolgi ctrl 87, PostGolgi yeast 76 (no result: tolC growth inh)
CCOC(=O)c1c(NC(=O)CN(CC)CC)sc2c1CCC2	tolC growth inh 100
Cc1cccc(NC(=O)Cn2c(C)c(C#N)c3ccccc32)c1C	none
CS(=O)(=O)N1CCC(C(=O)N2CCC(Cc3ccccc3)CC2)CC1	none
CCOC(=O)N1CCC(c2cc(=O)n3[nH]c(C)c(-c4ccc(F)cc4)c3n2)CC1	tolC growth inh 99
CCc1ccc(OCC(=O)NCCN(C)C)c(Br)c1	none
Cn1nnnc1SCCOc1ccc(C#N)cc1	none
CCc1ccc(/C=C/C(=O)c2c(C)cc(C)[nH]c2=O)cc1	none (no result: tolC growth inh)
O=C(COc1ccccc1Br)c1ccc(O)cc1O	tolC growth inh 70
CC1=C(C(=O)OCC(C)C)C(c2ccc(F)cc2)NC(=O)N1 (centres undefined)	PostGolgi ctrl 33.1
CCOC(=O)c1c(-c2ccc(C)o2)csc1NC(=O)CN(C)CC(=O)Nc1ccc(C)cc1	PLAP act 2.2 (no result: tolC growth inh)
CCOCCN1CCN(c2c3c(nc4cc(-c5ccc(F)cc5)nn24)CCC3)CC1	none
CCOC(=O)c1c(NC(=O)c2ccco2)sc2c1CCCCC2	none
CN1CCN(CC(=O)N(Cc2c(C#N)c3ccccc3n2C)c2ccccc2)CC1	PostGolgi ctrl 34.0
CCCCCCCCCCn1c2c(c(=N)c3c1CCC3)CCC2	PostGolgi ctrl 97.4, Ecoli WT expand 100.0 (no result: tolC growth inh)
COc1ccc(CC(=O)NC(=S)Nc2ccc(S(=O)(=O)NC(C)(C)C)cc2)cc1	PostGolgi ctrl 38.0 (no result: tolC growth inh)
O=C(Nc1ccc2c(c1)OCO2)C1Cc2ccccc2CN1S(=O)(=O)c1cccs1 (centres undefined)	none
NC(=O)C1CCCN(C(=O)Nc2cccc3ccccc23)C1 (centres undefined)	none
COc1cccc(C2NC(CCSC)(C(=O)O)C3C(=O)N(C(C)C)C(=O)C23)c1O (centres undefined)	PostGolgi ctrl 40.2
CN(C)c1ncc(S(=O)(=O)c2ccccc2)c(-c2ccc(Cl)cc2Cl)n1	none (no result: tolC growth inh)
c1ccc2nc3c(nc2c1)CCc1nonc1-3	none
Cc1cc(C)c2cc3c(N)c(C(=O)N4CCc5ccccc5C4)sc3nc2c1	none (no result: tolC growth inh)
CCOC(=O)CCS(=O)(=O)c1nc(-c2ccccc2)cc(C(F)(F)F)n1	PostGolgi ctrl 73.5
CSc1ccc(S(=O)(=O)Nc2ccc3c4c(cccc24)CC3)cc1	PostGolgi ctrl 65.8 (no result: tolC growth inh)
COc1cc(C=O)c(Br)cc1OCc1ccc(C)cc1	PostGolgi ctrl 48 (no result: tolC growth inh)
CCOC(=O)c1cnc2ccc(OCC)cc2c1N1CCN(c2ccccc2)CC1	PostGolgi ctrl 54 (no result: tolC growth inh)
CCOC(=O)CSCC(NC(=O)OC(C)(C)C)C(=O)OCC (centres undefined)	none (no result: tolC growth inh)
COc1ccc2[nH]c(=O)c(C(c3nnnn3C3CCCC3)N3CCN(Cc4ccc5c(c4)OCO5)CC3)cc2c1 (centres undefined)	PLAP act 2 (no result: tolC growth inh)
c1cncc(-c2nc(N3CCCCCC3)c3ccccc3n2)c1	tolC growth inh 95, PostGolgi ctrl 66
CCOc1ccccc1CNC(=O)c1cc2oc3ccccc3c2n1CC	PostGolgi ctrl 31 (no result: tolC growth inh)
Nc1nnnn1CC(=O)OCc1cccc(Br)c1	none
CCCCC(=O)Nc1cccc(-c2nc3ncccc3o2)c1	none
CC(C)CN(CC(C)C)C(=O)CS(=O)(=O)Cc1ccccc1	none
COc1ccc(N2CCN(C(c3cc4cc(C)ccc4[nH]c3=O)c3nnnn3Cc3ccccc3)CC2)cc1 (centres undefined)	none (no result: tolC growth inh)
Cc1ccc(S(=O)(=O)C2(C(=O)N3CCCCC3C)CC2)cc1 (centres undefined)	none
O=c1[nH]cnc2c1sc1nc3c(c(-c4ccc(Cl)cc4)c12)CCC3	none (no result: tolC growth inh)
CSc1nnc(-c2cccc(C)c2)n1N	none (no result: tolC growth inh)
Cc1nc2ccc(NC(=O)N3CCCCC3)cc2s1	none
COC(=O)c1ccc2c(c1O)C(=O)c1ccccc1C2=O	PostGolgi ctrl 83, PostGolgi yeast 105 (no result: tolC growth inh)
O=C(Nc1ccccc1-c1nc2ccccc2s1)c1cccnc1Cl	none (no result: tolC growth inh)
CC1CCN(S(=O)(=O)c2ccc3ccccc3c2)CC1	PostGolgi ctrl 33.6 (no result: tolC growth inh)
CCc1nc2c(cnn2-c2ccc(Cl)cc2)c(=O)n1-c1ccc(OC)cc1	PostGolgi ctrl 49

Screening results from PubChem.
